From PubChem BioAssay
M5 ag – human M5 muscarinic receptor agonists, primary screen, CHO-K1 cells, Fluo-8 calcium fluorescence | actives 0.19% (n = 360,000) | CHO-K1 hM5 cells; 0% DMSO wells, 100% maximal acetylcholine response | Muscarinic acetylcholine receptor M5 (Homo sapiens), P08912 | activation, % at 3 µM;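 active = activation above the run's mean over test compounds plus 3 SD, cut at about 23% in these data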;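 also: signal is peak over basal fluorescence ratio across the kinetic read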
Target sequence (P08912 whole entry, looked up): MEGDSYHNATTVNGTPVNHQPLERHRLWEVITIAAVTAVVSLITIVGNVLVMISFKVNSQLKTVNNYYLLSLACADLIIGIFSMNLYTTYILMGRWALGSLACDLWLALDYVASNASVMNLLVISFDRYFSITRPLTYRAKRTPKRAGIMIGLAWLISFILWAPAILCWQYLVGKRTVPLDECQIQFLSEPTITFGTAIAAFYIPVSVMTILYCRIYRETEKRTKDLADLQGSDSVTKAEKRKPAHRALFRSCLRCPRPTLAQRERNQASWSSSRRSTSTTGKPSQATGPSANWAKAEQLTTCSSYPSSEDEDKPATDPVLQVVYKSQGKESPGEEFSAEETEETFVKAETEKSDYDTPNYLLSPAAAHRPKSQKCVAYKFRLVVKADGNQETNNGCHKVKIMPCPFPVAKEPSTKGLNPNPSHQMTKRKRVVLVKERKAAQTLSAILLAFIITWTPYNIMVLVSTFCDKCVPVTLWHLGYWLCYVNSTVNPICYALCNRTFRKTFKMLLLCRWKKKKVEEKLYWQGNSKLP
M5 PAM – human M5 muscarinic receptor positive allosteric modulators, primary screen, CHO-K1 cells, Fluo-8 calcium fluorescence | Muscarinic acetylcholine receptor M5 (Homo sapiens), P08912 | CHO-K1 hM5, ACh EC20 PAM; 0% = ACh EC20, 100% = ACh EC100 | activation, % at 3 µM | actives 0.3% (n = 360,000);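 active = activation above the run cutoff, the mean activation of all test compounds plus 3 SD, cut at about 18% in these data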
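Probe or stimulus: acetylcholine, EC20 level; Assay system: human M5 receptor in CHO-K1 cells; Schedule: compound preincubation 140 s before EC20 acetylcholine addition; Technique: intracellular calcium via Fluo-8 fluorescence; Dosing: single-point, 3 µM nominal; Read-out basis: percent activation from peak-over-basal fluorescence ratio, scaled EC20-to-EC100 acetylcholine; Repeats: one well per compound, no replicates.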
M1 ag – human M1 muscarinic receptor agonists, primary screen, Fluo-8 calcium fluorescence, CHO-K1 cells, HTS; activation, % at 3 µM; AID 588814, 2011; Muscarinic acetylcholine receptor M1 (Homo sapiens), P11229; CHO-K1 hM1, agonist mode; 0% DMSO, 100% acetylcholine EC100; actives 0.33% (n = 360,000);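 active = activation above the run's mean compound activation plus 3 SD, cut at about 16% in these data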;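 also: peak over basal fluorescence ratio within a 140 s kinetic read after compound addition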
M1 PAM – human M1 muscarinic receptor positive allosteric modulators, primary screen, CHO-K1 cells, Fluo-8 calcium fluorescence, 1536-well. actives 0.088% (n = 360,000). activation, % at 3 µM. CHO-K1 hM1, ACh EC20; 0% = ACh EC20, 100% = maximal ACh. AID 588819, 2011; in the data active = activation above about 19%, passing the limit was not always enough
CHRM1 antagonist – human M1 muscarinic receptor antagonists, primary screen, CHO-K1 cells, Fluo-8 calcium fluorescence, 1536-well; Muscarinic acetylcholine receptor M1 (Homo sapiens), P11229; CHO-K1 hM1, ACh EC80 antagonist; inhibition, % at 3 µM; actives 1.3% (n = 360,000); AID 588852, 2011;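 active = percent inhibition above its own plate's cutoff, namely the mean of that plate's compound wells plus 3 SD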;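 also: peak over basal fluorescence ratio during 140 s after agonist addition; 0% = ACh EC80 plus DMSO and 100% = DMSO alone without agonist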
CHRM5 antagonist – human M5 muscarinic receptor antagonists, primary screen, CHO cells, Fluo-8 calcium fluorescence. actives 0.59% (n = 360,000). AID 624040, 2012. inhibition, % at 3 µM. Muscarinic acetylcholine receptor M5 (Homo sapiens), P08912. CHO-hM5 cells, ACh EC80;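 active = inhibition above a per-plate cutoff, the mean of that plate's test compounds plus 3 SD, cut at about 27% in these data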;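 also: 0% = acetylcholine EC80 with DMSO and 100% = DMSO without agonist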
* marks the source's active call; other numbers are inactive results; / = no result given. Sampled rows, rich in hits. Any-hit rate of the full collection: about 2%.

SMILES | M5 ag | M5 PAM | M1 ag | M1 PAM | CHRM1 antagonist | CHRM5 antagonist
CCN(CC)CC#CCC(O)(c1ccccc1)c1ccccc1 | -16.4 | -35.1 | -7.5 | -25.1 | 93.4* | 28.9*
COc1ccc(Nc2ccnc3ccccc23)cc1 | -4.0 | -5.2 | 25.2* | -0.2 | -8.9 | -3.6
CC1(C)CC(=O)C2=C(C1)NC(=O)CC2c1ccc(F)cc1 (stereo not given) | -2.2 | -5.6 | -2.2 | -4.1 | 3.4 | 9.0
COc1cc(C(=O)OCc2cc(=O)oc3c(C)c(C)ccc23)ccc1OC(F)F | 1.7 | -1.6 | 2.2 | 18.1 | -17.1 | 1.7
O=C(NC(=S)NNC(=O)c1ccccc1O)c1ccc(F)cc1 | 20.4 | -7.8 | 33.4* | -9.3 | 1.8 | 6.9
CC(C)(C)C(=O)/C=c1\s/c(=C\c2ccc(-c3ccc([N+](=O)[O-])cc3)o2)c(=O)n1CC(=O)NC(N)=O | 9.4 | -12.3 | 23.3* | -9.1 | 39.0* | 32.5*
C#CCN(C[C@@H]1[C@@H](OC(=O)NC2CCCC2)[C@@H](OC(=O)NC2CCCC2)CN(C(=O)OC(C)C)N1C(=O)OC(C)C)S(=O)(=O)c1ccc(C)cc1 | -1.5 | -3.4 | -8.4 | -8.9 | 2.1 | -10.9
O=[N+]([O-])c1cccc(SSc2cccc([N+](=O)[O-])c2)c1 | 26.2* | 12.2 | 10.6 | 9.1 | -3.2 | 13.3
COc1ccc(C(=O)N/N=C2\SCC(=O)N2Cc2ccc3c(c2)OCO3)c(OC)c1 | -3.1 | -8.4 | -3.8 | 4.0 | -1.4 | 30.6*
Cc1cnc(C2OCCO2)c2cccc(N)c12 | 0.7 | -3.9 | -2.0 | -0.2 | 5.6 | 4.6
CCN(CC#CCC(O)(c1ccccc1)C1CCCC1)C(C)C (stereo not given) | -11.3 | -14.8 | -5.0 | -21.4 | 98.7* | 83.5*
O=C(CCN1CCOCC1)N1c2ccccc2Sc2ccc(Cl)cc21 | -6.6 | -16.9 | -8.4 | -28.7 | 99.5* | 94.6*
Cc1ccc(S(=O)(=O)NCC2CCCO2)cc1 (stereo not given) | 2.5 | 14.2 | 0.9 | 5.1 | -6.2 | -12.5
Nc1nc2c(ncn2[C@@H]2O[C@H](CNC(=O)[C@H](N)Cc3cncn3COCc3ccccc3)[C@@H](O)[C@H]2O)c(=O)[nH]1 | -0.6 | -0.3 | -2.4 | -2.1 | -14.4 | 3.8
O=C(CCN1C(=O)/C(=C/c2ccccc2F)SC1=S)NCCc1ccc(O)cc1 | 7.7 | -5.5 | 3.3 | -12.2 | 32.0* | 1.2
CC(C)c1ccc(/C=N/NC(=O)c2ccc(-n3cnnn3)cc2)cc1 | 2.1 | -1.4 | -2.1 | -6.4 | 3.6 | 0.0
COc1ccc(C2SCC(=O)N2c2c(C)n(C)n(-c3ccccc3)c2=O)cc1OC (stereo not given) | 5.2 | 33.2* | -0.1 | 7.4 | -11.1 | 0.2
CCCNC(=O)N1C[C@H](O)COC[C@H]2O[C@@H](CC(=O)N[C@@H]3CCN(Cc4ccccc4)C3)CC[C@@H]21 | 0.0 | -0.3 | / | / | / | -1.2
CN1OC[C@@H]2CN(C(=O)C(C)(C)C)[C@H](c3ccc(-c4cc5ccccc5o4)cc3)C[C@@H]21 | -1.1 | -4.7 | -2.8 | 0.7 | -2.0 | 2.1
CCOC(=O)[C@]12CCC=C1N(CCC1=CCCCC1)C(=O)[C@H](CC(=O)NCc1ccc(OC)c(OC)c1)C2 | -0.6 | -1.3 | / | / | / | -1.0
O=C(COC(=O)c1ccccc1C(=O)OCC(=O)NCCc1c[nH]c2ccccc12)NCCc1c[nH]c2ccccc12 | 0.2 | -38.4 | -4.3 | -18.3 | 34.1* | 32.4*
Cc1ccnc2nc(C(=O)OCCOc3cccc(Br)c3)nn12 | 0.3 | -3.8 | 3.3 | 22.9* | -20.5 | 11.0
Cc1ccc(F)cc1C(=O)N1CCCC(c2cc(C(=O)Nc3ccccc3Cl)no2)C1 (stereo not given) | 2.0 | -7.6 | -5.2 | -4.4 | -5.3 | 2.7
OCCN1CCN(CC/C=C2/c3ccccc3Sc3ccc(C(F)(F)F)cc32)CC1 | 0.8 | -6.2 | -5.3 | -24.2 | 35.9 | 8.7
